Laboratory results taken from ChEMBL document CHEMBL5233277, “Oxidative Metabolism as a Modulator of Kratom's Biological Actions” (J Med Chem, 2021).
Calls of active or inactive are those of the source. The rule behind the calls is not given here.

Experiments:
[1] = target: T1, Delta-type opioid receptor (Mus musculus, UniProt P32300); test: Displacement of [125]IBNtxA from mouse DOR stably expressed in CHO cell membranes incubated for 90 mins; set-up: species or system Membrane
Procedure, shortened: (§1)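 MOR: 50 mM potassium phosphate with 5 mM MgSO4, 20 μg/mL protein. KOR and DOR: 50 mM potassium phosphate pH 7.0, 40 μg/mL protein. 25 °C, 90 min; glass-fiber filtration; levallorphan 8 μM defines nonspecific binding. Ki from IC50; at least three replicates.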

Mu-type opioid receptor [2] = target: T2, Mu-type opioid receptor (Mus musculus, UniProt P42866); test: Displacement of [125]IBNtxA from mouse MOR stably expressed in CHO cell membranes incubated for 90 mins; set-up: species or system Membrane; procedure, shortened: as §1
[3] = target: T3, Kappa-type opioid receptor (Mus musculus, UniProt P33534); test: Displacement of [125]IBNtxA from mouse KOR stably expressed in CHO cell membranes incubated for 90 mins; set-up: species or system Membrane; procedure, shortened: as §1
Mus musculus [4] = species on record: Mus musculus; test: animal or person; settings: 129Sv6, 0.5 h
Mus musculus [5] = test: Antinociceptive activity in sc dosed 129Sv6 mouse model assessed as peak effect measured at 15 mins by radiant heat tail flick assay; type: functional; settings: 129Sv6, 0.25 h
Mus musculus [6] = species on record: Mus musculus; test: animal or person; settings: C57BL/6J, po, 0.5 h
Mus musculus [7] = species on record: Mus musculus; test: animal or person; settings: 129Sv6, po, 1 h
[8] = target: T3, Kappa-type opioid receptor; test: Agonist activity at mouse KOR expressed in CHO cell membranes assessed as stimulation of [35S]-GTPgammaS binding incubated for 60 mins by scintillation spectroscopy analysis; set-up: species or system Membrane
Procedure, shortened: (§2)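 CHO cell membranes stably expressing cloned mouse opioid receptors; agonist-stimulated [35S]GTPγS binding. Three independent experiments, each in triplicate.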

[9] = target: Kappa-type opioid receptor (Mus musculus) (UniProt P33534); test: Agonist activity at mouse KOR expressed in CHO cell membranes assessed as stimulation of [35S]-GTPgammaS binding by measuring maximal efficacy incubated for 60 mins by scintillation spectroscopy analysis relative to U50,488H; settings: Membrane, filed as agonist
Procedure, shortened: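 CHO cell membranes stably expressing cloned mouse opioid receptors; agonist-stimulated [35S]GTPγS binding. […] Three independent experiments, each in triplicate.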

[10] = Toxicity in CD1 mouse assessed as fatality at 10 ug, IT; settings: in vivo, other, dose 10 µg
[11] = Toxicity in MOR knock out C57BL/6J mouse at 50 mg/kg, sc in presence of norbinaltorphimine; type: organism-based; settings: in vivo
[12] = Toxicity in MOR knock out C57BL/6J mouse at 50 mg/kg, sc in presence of naltrindole; type: organism-based; settings: in vivo
[13] = Toxicity in sc dosed C57BL/6J mouse assessed as lethality at 50 mg/kg, sc; type: organism-based; settings: in vivo, read-out: Activity
Procedure, shortened: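 Opioid-naïve C57BL/6J mice (n = 4) were given a single 50 mg/kg subcutaneous dose in DMSO/solutol/saline (1:1:8) and observed for lethality, reported as percent of animals dying.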

[14] = Toxicity in sc dosed CD1 mouse assessed as lethality; type: organism-based; settings: in vivo
Procedure, shortened: (§3)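 Groups of mice (n = 6 per dose) received graded subcutaneous doses in DMSO/solutol/saline (1:1:8) and were scored for lethality. […] Strains were 129Sv6 for line 3 and CD1 for […], both purchased from Jackson Laboratories.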

[15] = target: T1, Delta-type opioid receptor; test: Antagonist activity at mouse DOR expressed in CHO cell membranes assessed as inhibition of DPDPE induced [35S]-GTPgammaS binding incubated for 60 mins by scintillation spectroscopy analysis; set-up: species or system Membrane
[16] = Toxicity in 129Sv6 mouse assessed as fatality at 10 ug, IT; settings: in vivo, other, dose 10 µg
[17] = Drug concentration in C57BL/6J mouse plasma at 30 mg/kg, po measured after 24 hrs by LC-MS/MS analysis; type: ADME, organism-based; settings: in vivo, BLD = below limit of detection
[18] = Toxicity in C57BL/6J mouse at 50 mg/kg, sc in presence of norbinaltorphimine; type: organism-based; settings: in vivo
[19] = Toxicity in C57BL/6J mouse at 50 mg/kg, sc in presence of naltrindole; type: organism-based; settings: in vivo
[20] = Toxicity in sc dosed 129Sv6 mouse assessed as lethality; type: organism-based; settings: in vivo; procedure, shortened: as §3
Mu-type opioid receptor [21] = target: T2, Mu-type opioid receptor; test: Agonist activity at mouse MOR expressed in CHO cell membranes assessed as stimulation of [35S]-GTPgammaS binding incubated for 60 mins by scintillation spectroscopy analysis; set-up: species or system Membrane; procedure, shortened: as §2
[22] = Drug concentration in C57BL/6J mouse brain at 30 mg/kg, po measured after 24 hrs by LC-MS/MS analysis; type: ADME, organism-based; settings: in vivo, BLD = below limit of detection
Mus musculus [23] = species on record: Mus musculus; test: Antinociceptive activity in mouse; type: functional, organism-based
[24] = target: Mu-type opioid receptor (Mus musculus) (UniProt P42866); test: Partial agonist activity at mouse MOR expressed in CHO cell membranes assessed as stimulation of [35S]-GTPgammaS binding by measuring maximal efficacy incubated for 60 mins by scintillation spectroscopy analysis relative DAMGO; settings: Membrane, filed as partial agonist
Procedure, shortened: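 Membranes from CHO cells stably expressing mouse MOR were used in an agonist-stimulated [35S]GTPγS binding assay. […] Data are from three independent experiments, each run in triplicate.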

Mus musculus [25] = test: Potency index, ratio of morphine ED50 to test compound ED50 for antinociceptive activity in po dosed 129Sv6 mouse model assessed as peak effect measured at 15 mins by radiant heat tail flick assay; type: functional; settings: 0.25 h
Mus musculus [26] = test: Antinociceptive activity in po dosed C57BL/6J mouse model assessed as peak effect measured at 20 mins by radiant heat tail flick assay; type: functional
[27] = target: Mu-type opioid receptor (Mus musculus) (UniProt P42866); test: Potency index, ratio of mitragynine Ki to test compound Ki for displacement of [125]IBNtxA from mouse MOR stably expressed in CHO cell membranes incubated for 90 mins; settings: Membrane
Mus musculus [28] = test: Potency index, ratio of morphine ED50 to test compound ED50 for antinociceptive activity in po dosed C57BL/6J mouse model assessed as peak effect measured at 20 mins by radiant heat tail flick assay; type: functional
[29] = Drug concentration in C57BL/6J mouse brain at 1 mg/kg, sc measured after 20 mins by LC-MS/MS analysis; type: ADME, organism-based; settings: read-out: Ct
[30] = Toxicity in C57BL/6J mouse assessed as hyperlocomotion at 1 mg/kg, sc measured after 20 mins; type: organism-based; settings: in vivo
[31] = target: Mu-type opioid receptor (Mus musculus) (UniProt P42866); test: Potency index, ratio of mitragynine EC50 to test compound EC50 for agonist activity at mouse MOR expressed in CHO cell membranes assessed as stimulation of [35S]-GTPgammaS binding incubated for 60 mins by scintillation spectroscopy analysis; settings: Membrane
[32] = Drug concentration in C57BL/6J mouse plasma at 1 mg/kg, sc measured after 20 mins by LC-MS/MS analysis; type: ADME, organism-based
[33] = Toxicity in C57BL/6J mouse assessed as conditioned place preference at 1 mg/kg, sc; type: organism-based; settings: in vivo
Procedure, shortened: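 C57BL/6J mice (n = 18–24) were habituated to a two-compartment apparatus for 3 h per day over 2 days, then given a 20 min pre-conditioning baseline test. Conditioning used 20 min sessions with drug at 1 mg/kg/d sc or saline. On test day mice explored freely for 20 min, and a difference score was calculated.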

T1 sequence (P32300 whole entry): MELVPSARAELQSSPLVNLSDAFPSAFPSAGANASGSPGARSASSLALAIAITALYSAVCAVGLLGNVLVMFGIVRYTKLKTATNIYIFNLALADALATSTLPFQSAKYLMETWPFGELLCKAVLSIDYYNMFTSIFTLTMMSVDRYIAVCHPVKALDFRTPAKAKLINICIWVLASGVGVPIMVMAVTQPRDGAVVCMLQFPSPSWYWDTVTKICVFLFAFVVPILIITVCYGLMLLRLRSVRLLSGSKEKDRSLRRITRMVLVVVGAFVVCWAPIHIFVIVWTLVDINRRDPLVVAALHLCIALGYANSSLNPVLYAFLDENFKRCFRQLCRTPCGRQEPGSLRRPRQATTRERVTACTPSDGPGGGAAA
T3 sequence (P33534 whole entry): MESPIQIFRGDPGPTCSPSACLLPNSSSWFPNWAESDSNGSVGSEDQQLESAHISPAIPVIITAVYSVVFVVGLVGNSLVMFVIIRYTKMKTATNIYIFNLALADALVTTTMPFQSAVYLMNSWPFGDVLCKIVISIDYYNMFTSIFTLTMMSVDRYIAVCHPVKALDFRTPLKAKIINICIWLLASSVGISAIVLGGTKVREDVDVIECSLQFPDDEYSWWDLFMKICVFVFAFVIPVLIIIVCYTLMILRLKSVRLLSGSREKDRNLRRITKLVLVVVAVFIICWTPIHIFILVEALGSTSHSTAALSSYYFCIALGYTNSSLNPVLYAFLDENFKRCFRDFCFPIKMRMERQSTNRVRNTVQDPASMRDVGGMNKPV
Chain of Mu-type opioid receptor (Mus musculus) (P42866 whole entry): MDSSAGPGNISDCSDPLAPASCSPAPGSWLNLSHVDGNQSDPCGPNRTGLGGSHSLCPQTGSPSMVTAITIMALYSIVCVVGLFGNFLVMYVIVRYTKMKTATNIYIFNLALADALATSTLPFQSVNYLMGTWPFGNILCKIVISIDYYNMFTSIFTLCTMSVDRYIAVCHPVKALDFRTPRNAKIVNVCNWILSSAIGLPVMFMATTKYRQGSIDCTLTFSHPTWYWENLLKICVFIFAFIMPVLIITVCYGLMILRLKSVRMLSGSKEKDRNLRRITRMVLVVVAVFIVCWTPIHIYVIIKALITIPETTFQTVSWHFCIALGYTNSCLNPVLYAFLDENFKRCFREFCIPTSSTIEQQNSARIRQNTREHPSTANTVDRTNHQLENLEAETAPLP
T2 sequence (P42866 whole entry): as above
Chain of Kappa-type opioid receptor (Mus musculus) (P33534 whole entry): as the sequence (P33534 whole entry) above

Compound `CC[C@@H]1C[N+]2([O-])CCc3c([nH]c4cccc(OC)c34)[C@@H]2C[C@@H]1/C(=C\OC)C(=O)OC` (stereo not given in full) has a Ki [1] of 4140 nM, a Ki (Mu-type opioid receptor [2]) of 6900 nM and a Ki [3] of 7180 nM.

In the case of `CN1CC[C@]23c4c5ccc(O)c4O[C@H]2[C@@H](O)C=C[C@H]3[C@H]1C5` [MORPHINE], the ED50 (Mus musculus [4]) is reported as 0.7 mg/kg, the ED50 (Mus musculus [5]) is reported as 0.68 mg/kg and the ED50 (Mus musculus [6]) is reported as 4.73 mg/kg. It also gave an ED50 (Mus musculus [7]) of 3.3 mg/kg.

With `CC[C@@H]1C[N+]2=C(C[C@@H]1/C(=C\OC)C(=O)OC)c1[nH]c3cccc(OC)c3c1CC2` the EC50 [8] was 166 nM, the Emax [9] was 64% and the Activity [10] was “Toxic”. The Activity [11] was “Toxic”, the Activity [12] was “Toxic” and the ED50 (Mus musculus [5]) was greater than 100 mg/kg. The mortality [13] was 100%, the LD50 [14] was 74 mg/kg and the IC50 [15] was 1100 nM. For the same compound, the Activity [16] was “Toxic”, the Cp [17] was “Bld” and the Activity [18] was “Toxic”. For the same compound, the Ki [1] was 49.1 nM, the Activity [19] was “Toxic” and the Ki (Mu-type opioid receptor [2]) was 34.1 nM. For the same compound, the LD50 [20] was 48.4 mg/kg, the EC50 (Mu-type opioid receptor [21]) was 67.5 nM and the Ct [22] was “Bld”. The Activity (Mus musculus [23]) was “inactive” and the Ki [3] was 125 nM.

In the case of `CC[C@@H]1CN2CCc3c([nH]c4cccc(OC)c34)[C@H]2C[C@@H]1/C(=C\OC)C(=O)OC`, the Emax [9] is reported as 58%, the Emax [24] is reported as 45% and the ED50 (Mus musculus [5]) is reported as greater than 100 mg/kg.

In the case of `CC[C@@H]1CN2CC[C@@]3(O)C(=Nc4cccc(OC)c43)[C@@H]2C[C@@H]1/C(=C\OC)C(=O)OC`, the “Ratio ED50” value (Mus musculus [25]) is reported as 3, the ED50 (Mus musculus [26]) is reported as 0.3 mg/kg and the Ratio Ki [27] is reported as 6. The “Ratio ED50” value (Mus musculus [28]) was 3, the ED50 (Mus musculus [5]) was 0.2 mg/kg and the concentration at 20 min [29] was 450 nM. The Activity [30] was “Non-Toxic”, the Ratio EC50 [31] was 4 and the concentration at 20 min [32] was 270 nM. For the same compound, the Activity [33] was “Toxic”.
